In article PMC10329767 (Biochemistry, 2023):
“And” between values parts separate entries of the source, which are not always exact repeats. Equal entries are not always repeated.

What was measured:
[1] = tested on: 2,3,5-F3Y158 InhA; type: biochemical, Mycobacterium tuberculosis; details: 2,3,5-F3Y158 InhA vs wild-type
[2] = 19F NMR pH titration of the free amino acid in solution; type: physicochemical; details: 19F NMR chemical shift vs pD
Procedure, shortened: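 Free fluorinated Tyr amino acid (5 mg) dissolved in 30 mM deuterated PIPES buffer; pD adjusted with DCl or NaOD across pD 3.6–12.5. 19F spectra recorded on a 400 MHz spectrometer. The 19F chemical shift was plotted against pD and fitted to obtain pKa values.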

[3] = biological target: 3-FY158 InhA; assay: Direct binding fluorescence titration of NADH; set-up: species or system Mycobacterium tuberculosis; details: 25 °C, pH 6.8
[4] = biological target: 2,3,5-F3Y158 InhA; set-up: species or system Mycobacterium tuberculosis; details: NADH binding, 25 °C, pH 6.8
[5] = biological target: 3,5-F2Y158 InhA; set-up: species or system Mycobacterium tuberculosis; details: NADH binding, 25 °C, pH 6.8
[6] = biological target: T1, wild-type InhA (Mycobacterium tuberculosis, UniProt P9WGR1); assay: Direct binding fluorescence titration of NADH
[7] = tested on: Y158F mutant; details: cited from earlier work
[8] = biological target: 3-FY158 InhA; details: read-out: Kiapp; PT166, rapid reversible, global fit to equations 6 and 7
[9] = biological target: 3,5-F2Y158 InhA; type: biochemical, Mycobacterium tuberculosis; details: read-out: Kiapp; PT166, rapid reversible, global fit to equations 6 and 7
[10] = tested on: 2,3,5-F3Y158 InhA; type: biochemical, Mycobacterium tuberculosis
[11] = biological target: T1, wild-type InhA; details: read-out: Kiapp; PT166, rapid reversible, global fit to equations 6 and 7

## CCCCCCCCC/C=C/C(=O)SCCNC(=O)CCNC(=O)[C@H](O)C(C)(C)COP(=O)(O)OP(=O)(O)OC[C@H]1O[C@@H](n2cnc3c(N)ncnc32)[C@H](O)[C@@H]1OP(=O)(O)O [DDCOA, trans-2-dodecenoyl-CoA]
[1]
  fold higher KMapp for dd-CoA than wild-type InhA: ~ 5 fold

## N[C@@H](Cc1cc(F)c(O)c(F)c1F)C(=O)O [2,3,5-F3Y, 2,3,5-trifluoroTyr]
[2]
  pKa of the hydroxyl group: 6.5

## NC(=O)C1=CN([C@@H]2O[C@H](COP(=O)(O)OP(=O)(O)OC[C@H]3O[C@@H](n4cnc5c(N)ncnc54)[C@H](O)[C@@H]3O)[C@@H](O)[C@H]2O)C=CC1 [NADH]
[3]
  Kd: 7.1 ± 0.6 µM
[4]
  Kd: 8.7 ± 0.2 µM
[5]
  Kd: 8.1 ± 0.5 µM
[6]; 25 °C, pH 6.8, C-terminal His-tag InhA
  Kd: 8.2 ± 0.3 µM
[6]; fit to Equation 1
  N (Hill coefficient): 3.1 ± 0.3

## Oc1cc(Cl)ccc1Oc1ccc(Cl)cc1Cl [triclosan]
[7]
  fold lower affinity for Y158F mutant compared to wild-type InhA: ~ 100 fold

## CCCCCCc1cc(=O)c(Oc2ccccc2C)cn1C [PT166]
[8]
  Ki: 0.033 ± 0.001 µM
[9]
  Ki: 0.048 ± 0.001 µM
[10]; PT166, 2,3,5-F3Y158 InhA vs wild-type
  fold change (decrease in affinity) in Kiapp compared to wild-type: ~ 7 fold and 7 fold
[10]; read-out: Kiapp, PT166, rapid reversible, global fit to equations 6 and 7
  Ki: 0.213 ± 0.002 µM
[11]
  Ki: 0.031 ± 0.001 µM
